The source made the active and inactive calls. No cut-off for these calls is given here.
Tests used:
[1] = system: HEK293; assay: Effect on Wnt/[…] reporter pathway in HEK293 cells expressing super(8X)TOPFlash reporter assessed as luciferase activity in presence of Wnt-3a; format: functional, cell-based; conditions: Homo sapiens
In short: (§1)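 HEK293 cells transfected with Super(8X)TOPFlash reporter plus renilla control; 24 h post-transfection, compound added over a dose range with or without Wnt-3a conditioned medium (1:1 vol/vol to growth medium); firefly luciferase read 36 h later, normalized to renilla; error bars SD.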

[2] = system: HEK293; assay: Reduction of super(8X)TOPFlash reporter activity in HEK293 cells at 0.25 uM in presence of Wnt-3a conditional medium relative to control; format: functional, Homo sapiens; design: scale not given: the % may be the effect or the level left
In short: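 HEK293 cells carrying the Super(8X)TOPFlash luciferase reporter, treated at 0.25 μM in Wnt-3a conditioned medium; reporter luciferase activity compared with DMSO-treated control cells under the same Wnt-3a stimulation.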

[3] = target: ADP-ribosylation factor 6 (Mus musculus) (UniProt P62331); assay: Inhibition of ADP-ribosylation factor 6 activity in mouse NIH3T3 cells assessed as increase in endogenous ARF6-GTP level at 2.5 uM relative to control; format: cell-based
[4] = Activation of Wnt/[…] pathway in Xenopus embryos assessed as partial double axis formation at 10 uM in presence of XWnt-8 RNA after 24 hrs; format: functional
In short: (§2)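 XWnt-8 RNA (0.5 pg) co-injected with 10 nL of 10 μM compound (or 10 nL water) into one ventral blastomere at 16- to 32-cell stage; embryos kept 24 h, then scored for partial versus full double axis formation.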

[5] = target: ADP-ribosylation factor 6 (Mus musculus) (UniProt P62331); assay: Inhibition of ADP-ribosylation factor 6 activity in mouse NIH3T3 cells assessed as increase in endogenous ARF6-GTP level at 1 uM relative to control; format: cell-based
[6] = system: HEK293; assay: Induction of Wnt-3a-induced Axin2 gene expression in HEK293 cells in presence of Wnt-3a; format: functional, cell-based; conditions: Homo sapiens
[7] = system: HEK293; assay: Effect on Wnt/[…] reporter pathway in HEK293 cells expressing super(8X)TOPFlash reporter assessed as luciferase activity at 2.5 uM in presence of Wnt-3a; format: functional, Homo sapiens
In short: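 HEK293 cells (20,000/well) reverse-transfected with Super(8X)TOPFlash and pTK-RL (Fugene6), 24 h at 37°C; compound 2.5 μM plus Wnt-3a conditioned medium (1:1 vol/vol) added; Dual-Glo luciferase read 36 h later, fold activation normalized to renilla; mean of three independent data points.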

[8] = system: MDA-MB-231; assay: Inhibition of migration of AMAP1 expressing human MDA-MB-231 cells at 2.5 uM relative to control; format: functional; design: scale not given: the % may be the effect or the level left
In short: (§3)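 Modified Boyden chambers, filter underside coated with 5 μg/cm² Matrigel; MDA-MB-231 cells (5,000/well) seeded upper chamber in RPMI1640 with 0.5% BSA plus compound, lower chamber DMEM with 10% FBS; after 12 h, cells on lower side counted by microscopy versus DMSO.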

[9] = Activation of Wnt/[…] pathway in Xenopus embryos assessed as full axis formation at 10 uM in presence of XWnt-8 RNA after 24 hrs; format: functional; in short: as §2
[10] = system: HEK293; assay: Effect on Wnt/[…] reporter pathway in HEK293 cells expressing superFOPFlash reporter plasmid assessed as luciferase activity at 0.11 to 25 uM in presence of Wnt-3a; format: functional, cell-based; conditions: Homo sapiens, 0.011 to 25 uM, in the assay text read “0.011 to 25 uM” for “0.11 to 25 uM”
In short: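 SuperFOPFlash reporter (mutated β-catenin/TCF sites) transfected into HEK293 cells; compound 0.011–25 μM given with Wnt-3a conditioned medium 24 h after transfection; luciferase read after 36 h, normalized to renilla.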

[11] = system: HEK293; assay: Effect on Wnt/[…] reporter pathway in HEK293 cells expressing super(8X)TOPFlash reporter plasmid assessed as luciferase activity in presence of recombinant Wnt-3a; format: functional, cell-based; conditions: Homo sapiens
[12] = system: MDA-MB-231; assay: Inhibition of migration of AMAP1 expressing human MDA-MB-231 cells; format: functional, cell-based; in short: as §3
[13] = system: HEK293; assay: Induction of Wnt-3a-induced DKK1 gene expression in HEK293 cells in presence of Wnt-3a; format: functional, cell-based; conditions: Homo sapiens
[14] = system: HEK293; assay: Effect on Wnt/[…] reporter pathway in HEK293 cells expressing super(8X)TOPFlash reporter plasmid assessed as luciferase activity; format: functional, Homo sapiens; in short: as §1
[15] = target: ADP-ribosylation factor GTPase-activating protein 1, ARFGAP1 (Homo sapiens) (UniProt Q8N6T3); assay: Binding affinity to purified ARFGAP1 by surface plasmon resonance analysis
Sequence of ADP-ribosylation factor GTPase-activating protein 1, ARFGAP1 (Homo sapiens) (Q8N6T3 whole entry, looked up): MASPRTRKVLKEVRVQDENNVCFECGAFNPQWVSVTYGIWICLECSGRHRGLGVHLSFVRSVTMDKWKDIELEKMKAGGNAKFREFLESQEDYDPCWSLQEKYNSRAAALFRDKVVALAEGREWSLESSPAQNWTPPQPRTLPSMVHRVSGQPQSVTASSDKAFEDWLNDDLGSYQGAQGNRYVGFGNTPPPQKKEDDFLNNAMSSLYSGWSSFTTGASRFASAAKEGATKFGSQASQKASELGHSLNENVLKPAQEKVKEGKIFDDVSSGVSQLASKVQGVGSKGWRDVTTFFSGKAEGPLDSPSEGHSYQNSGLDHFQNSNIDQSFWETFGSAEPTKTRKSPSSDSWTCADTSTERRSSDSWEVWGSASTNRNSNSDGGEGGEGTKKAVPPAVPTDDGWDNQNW

Sequence of ADP-ribosylation factor 6 (Mus musculus) (P62331 whole entry): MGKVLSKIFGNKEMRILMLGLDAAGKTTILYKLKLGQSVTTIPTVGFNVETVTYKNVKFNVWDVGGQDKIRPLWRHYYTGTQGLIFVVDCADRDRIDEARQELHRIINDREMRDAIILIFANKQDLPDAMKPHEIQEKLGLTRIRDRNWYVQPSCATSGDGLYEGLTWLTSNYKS

FC(F)(F)c1ccc(Cn2cnc3c(NCCc4ccccc4)nc(Oc4ccc5c(c4)CCC5)nc32)cc1
EC50 [1]: > 7.1 µM

CC1(C)Cc2cc(Oc3nc(NCc4ccccc4)c4ncn(Cc5ccc(-c6ccccc6)cc5)c4n3)ccc2O1
EC50 [1]: 1.7 µM

[N-]=[N+]=Nc1ccc(C[C@@H](CO)Nc2nc(Oc3ccc4c(c3)CCC4)nc3c2ncn3Cc2ccc(-c3ccccc3)cc2)cc1
EC50 [1]: 0.6 µM

OC[C@H](Cc1ccccc1)Nc1nc(Oc2ccc3c(c2)CCC3)nc2c1ncn2Cc1ccccc1
EC50 [1]: > 7.1 µM

O=[N+]([O-])c1ccc(C[C@@H](CO)Nc2nc(Oc3ccc4c(c3)CCC4)nc3c2ncn3Cc2ccc(-c3ccccc3)cc2)cc1
EC50 [1]: 0.4 µM

OC[C@H](Cc1ccccc1)Nc1nc(Oc2cccc3ccccc23)nc2c1ncn2Cc1ccc(-c2ccccc2)cc1
EC50 [1]: 4.6 µM

O=[N+]([O-])c1ccc(-c2ccc(Cn3cnc4c(N[C@H](CO)Cc5ccccc5)nc(Oc5ccc6c(c5)CCC6)nc43)cc2)cc1
EC50 [1]: 1.5 µM

C[C@H]1CCC/C=C/[C@@H]2C[C@H](O)C[C@H]2[C@H](O)/C=C/C(=O)O1 [BREFELDIN A]
Activity [2]: 50%

OC[C@H](Cc1ccccc1)Nc1nc(Oc2cccc(-c3ccccc3)c2)nc2c1ncn2Cc1ccc(-c2ccccc2)cc1
EC50 [1]: 3.1 µM

OC[C@H](Cc1ccccc1)Nc1nc(Oc2ccc3c(c2)CCC3)nc2c1ncn2Cc1ccc(-c2ccccc2)cc1
Activity [3]: Active | Activity [4]: 30.2% | Activity [5]: Active | Activity [6]: Active | Activity [7]: 200 | Activity [8]: 80% | Activity [9]: 20.9% | Activity [10]: inactive | Activity [11]: Active | Activity [12]: Dose-dependent effect | Activity [13]: Active | Activity [14]: 2 | Kd [15]: 0.62 µM | EC50 [1]: 0.5 µM

OC[C@H](Cc1ccccc1)Nc1nc(Nc2cccc3ccccc23)nc2c1ncn2Cc1ccc(-c2ccccc2)cc1
EC50 [1]: > 7.1 µM

OC[C@H](Cc1ccccc1)Nc1nc(NCc2ccc3c(c2)OCO3)nc2c1ncn2Cc1ccc(-c2ccccc2)cc1
EC50 [1]: > 7.1 µM

OC[C@@H](Cc1ccccc1)Nc1nc(Oc2ccc3c(c2)CCC3)nc2c1ncn2Cc1ccc(-c2ccccc2)cc1
EC50 [1]: > 7.1 µM

From ChEMBL document CHEMBL1142220, “Small-molecule synergist of the Wnt/beta-catenin signaling pathway” (Proc Natl Acad Sci U S A, 2007)
